ChEMBL document CHEMBL1127630, “New dual inhibitors of neutral endopeptidase and angiotensin-converting enzyme: rational design, bioavailability, and pharmacological responses in experimental hypertension” (J Med Chem, 1994)
Values belong to the compound of their own block, whether it stands above or below them.

Experiments:
[1] = target: T1, Angiotensin-converting enzyme (Mus musculus) (UniProt P09470); assay: In vivo inhibition of lung Angiotensin Converting Enzyme (ACE) in mouse at a dose of 2.6*10e-5 mol/kg after 60 min oral administration; type: functional, organism-based
T1 sequence (whole entry): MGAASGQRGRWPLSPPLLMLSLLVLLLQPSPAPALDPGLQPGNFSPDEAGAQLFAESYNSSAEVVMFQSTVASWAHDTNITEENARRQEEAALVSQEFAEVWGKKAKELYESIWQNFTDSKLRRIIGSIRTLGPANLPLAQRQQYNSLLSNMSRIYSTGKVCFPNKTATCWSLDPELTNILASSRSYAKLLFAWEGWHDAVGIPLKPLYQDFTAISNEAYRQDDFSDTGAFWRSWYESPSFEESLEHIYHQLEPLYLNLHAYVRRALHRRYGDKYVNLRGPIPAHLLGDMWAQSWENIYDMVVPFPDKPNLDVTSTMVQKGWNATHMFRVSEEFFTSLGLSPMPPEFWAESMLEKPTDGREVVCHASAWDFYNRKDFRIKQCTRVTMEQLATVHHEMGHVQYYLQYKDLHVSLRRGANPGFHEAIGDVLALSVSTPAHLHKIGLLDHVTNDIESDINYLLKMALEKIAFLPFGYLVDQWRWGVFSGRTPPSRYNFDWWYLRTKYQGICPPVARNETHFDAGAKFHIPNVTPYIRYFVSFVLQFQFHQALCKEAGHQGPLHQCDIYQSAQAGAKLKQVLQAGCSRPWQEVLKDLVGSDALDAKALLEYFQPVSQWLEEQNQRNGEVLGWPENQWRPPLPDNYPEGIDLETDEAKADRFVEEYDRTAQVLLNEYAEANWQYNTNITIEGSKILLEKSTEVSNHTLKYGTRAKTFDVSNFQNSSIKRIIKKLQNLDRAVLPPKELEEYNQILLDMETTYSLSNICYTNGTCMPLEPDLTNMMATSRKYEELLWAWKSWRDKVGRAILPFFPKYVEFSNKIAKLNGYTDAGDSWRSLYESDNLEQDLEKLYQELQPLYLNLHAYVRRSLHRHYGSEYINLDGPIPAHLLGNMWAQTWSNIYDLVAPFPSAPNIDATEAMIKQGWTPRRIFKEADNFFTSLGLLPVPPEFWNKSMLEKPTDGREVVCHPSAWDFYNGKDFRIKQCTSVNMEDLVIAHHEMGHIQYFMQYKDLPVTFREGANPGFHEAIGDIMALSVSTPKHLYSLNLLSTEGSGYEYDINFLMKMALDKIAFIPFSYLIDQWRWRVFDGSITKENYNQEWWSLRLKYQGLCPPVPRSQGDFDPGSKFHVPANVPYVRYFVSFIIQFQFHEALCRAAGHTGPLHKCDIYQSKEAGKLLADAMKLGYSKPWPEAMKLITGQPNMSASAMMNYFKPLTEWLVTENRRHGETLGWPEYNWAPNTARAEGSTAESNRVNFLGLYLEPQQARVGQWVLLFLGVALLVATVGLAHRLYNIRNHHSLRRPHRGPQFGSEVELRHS
Method in brief: (§1)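 Prescreen in mice: single oral dose of 2.6 X 10-5 mol/kg of prodrug (thioacetyl and benzyl ester protected, tested as stereoisomer mixtures). Inhibition of binding of a tritiated ACE probe to lung measured 20 and 60 min after dosing. Mean ± SEM of three experiments, three mice each.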

[2] = target: T1, Angiotensin-converting enzyme (Mus musculus); assay: Inhibition of lung Angiotensin Converting Enzyme (ACE) in mouse at a dose of 2.6*10e-5 mol/kg after 20 min oral administration; method in brief: as §1
[3] = target: T2, Angiotensin-converting enzyme (Mus musculus, UniProt P09470); assay: Inhibitory potency against angiotensin converting enzyme by displacement of [3H]trandolaprilate binding in mouse lung
T2 sequence (P09470 whole entry): T1 sequence (whole entry)

[4] = target: T1, Angiotensin-converting enzyme (Mus musculus); assay: In vivo inhibition of lung ACE was observed at 120 min after oral administration of the compound; type: functional, organism-based; set-up: concentration or dose not given beside the values
[5] = target: T1, Angiotensin-converting enzyme (Mus musculus); assay: In vivo inhibition of lung ACE was observed at 240 min after oral administration of the compound; type: functional, organism-based; set-up: concentration or dose not given beside the values
[6] = system: Mus musculus; assay: In vivo inhibition of lung ACE was observed at 60 min after oral administration; type: functional; set-up: concentration or dose not given beside the values
[7] = target: T1, Angiotensin-converting enzyme (Mus musculus); assay: In vivo inhibition of lung ACE was observed at 30 min after oral administration of the compound; type: organism-based; set-up: concentration or dose not given beside the values
[8] = target: T3, Neprilysin (Mus musculus) (UniProt Q61391); assay: Inhibition of Neutral Endopeptidase activity was measured by using the displacement of [3H]-HACBOGly from mouse kidney after 1 hr oral administration; set-up: scale not given: the % may be the effect or the level left
T3 sequence (whole entry): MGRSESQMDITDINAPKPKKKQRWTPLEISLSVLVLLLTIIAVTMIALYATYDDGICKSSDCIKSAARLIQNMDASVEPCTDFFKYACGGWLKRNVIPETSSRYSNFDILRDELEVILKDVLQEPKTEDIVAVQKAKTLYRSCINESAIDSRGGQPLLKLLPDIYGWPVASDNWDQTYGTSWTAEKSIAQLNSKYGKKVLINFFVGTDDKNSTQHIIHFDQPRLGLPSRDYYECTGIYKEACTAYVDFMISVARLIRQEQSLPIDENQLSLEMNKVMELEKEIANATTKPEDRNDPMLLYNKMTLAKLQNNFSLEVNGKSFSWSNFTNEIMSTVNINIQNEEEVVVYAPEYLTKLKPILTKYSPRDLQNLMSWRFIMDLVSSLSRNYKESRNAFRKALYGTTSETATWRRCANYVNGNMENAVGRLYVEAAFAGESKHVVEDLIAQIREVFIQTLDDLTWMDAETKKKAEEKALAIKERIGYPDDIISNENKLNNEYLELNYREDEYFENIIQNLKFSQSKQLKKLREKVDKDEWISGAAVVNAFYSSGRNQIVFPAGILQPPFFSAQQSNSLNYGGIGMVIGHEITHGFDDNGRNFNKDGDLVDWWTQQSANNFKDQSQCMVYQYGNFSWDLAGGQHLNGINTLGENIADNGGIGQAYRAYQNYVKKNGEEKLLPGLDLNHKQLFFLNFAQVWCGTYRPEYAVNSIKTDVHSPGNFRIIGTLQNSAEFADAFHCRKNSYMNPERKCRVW
Method in brief: (§2)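 Mice dosed orally at 2.6 X 10-6 mol/kg in 10% ethanol/10% cremophor/80% water. [3H]HACBOGly (1 uCi) injected iv at intervals after dosing. Kidneys taken 15 min later, homogenized in 50 mM Tris-HCl pH 7.4 at 4 °C and filtered, radioactivity counted. Inhibition expressed as percent displacement versus control. Nonspecific binding defined with coinjected retrothiorphan (10.000 eq).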

[9] = target: T3, Neprilysin (Mus musculus); assay: Inhibition of Neutral Endopeptidase activity was measured by using the displacement of [3H]HACBOGly from mouse kidney after 8 hr oral administration; set-up: scale not given: the % may be the effect or the level left; method in brief: as §2
[10] = target: T3, Neprilysin (Mus musculus); assay: Inhibition of Neutral Endopeptidase activity was measured by using the displacement of [3H]HACBOGly from mouse kidney after 4 hr oral administration; set-up: scale not given: the % may be the effect or the level left; method in brief: as §2
[11] = target: T3, Neprilysin (Mus musculus); assay: Inhibition of Neutral Endopeptidase activity was measured by using the displacement of [3H]HACBOGly from mouse kidney after 16h oral administration; set-up: scale not given: the % may be the effect or the level left; method in brief: as §2
[12] = target: T3, Neprilysin (Mus musculus); assay: Inhibition of Neutral Endopeptidase activity was measured by using the displacement of [3H]HACBOGly from mouse kidney after 2 hr oral administration; set-up: scale not given: the % may be the effect or the level left; method in brief: as §2

Structure (SMILES): CC(=O)Oc1ccc(C[C@H](NC(=O)C(CSC(C)=O)C(C)c2ccc(F)c(F)c2)C(=O)OCc2ccccc2)cc1 (stereo not given in full)
- inhibition [1]: 19%
- inhibition [2]: 24%

Structure (SMILES): CC(NC(=O)C(CS)C(C)c1ccc(F)c(F)c1)C(=O)O (stereo not given)
- IC50 [3]: 5 nM

Structure (SMILES): CC(=O)Oc1ccc(C[C@H](NC(=O)C(CSC(C)=O)C(C)c2ccc(F)cc2)C(=O)OCc2ccccc2)cc1 (stereo not given in full)
- inhibition [1]: 11%
- inhibition [2]: 36%

Structure (SMILES): CC(c1ccccc1)C(CS)C(=O)N[C@@H](C)C(=O)O (stereo not given in full)
- IC50 [3]: 20 nM

Structure (SMILES): CC(c1ccccc1)C(CSC(=O)C12CC3CC(CC(C3)C1)C2)C(=O)N[C@@H](C)C(=O)OCc1ccccc1 (stereo not given in full)
- Control [4]: 42%
- Control [5]: 16%
- Control [6]: 34%
- Control [7]: 41%

Structure (SMILES): C[C@H](NC(=O)[C@H](CS)[C@@H](C)c1ccccc1)C(=O)O (stereo in doubt; 44a)
- Ki [3]: 80 nM

Structure (SMILES): C[C@H](NC(=O)[C@H](CS)[C@@H](C)c1ccccc1)C(=O)O (stereo in doubt; 44b)
- Ki [3]: 16 nM

Structure (SMILES): CC(c1ccc(O)cc1)C(CS)C(=O)NC(Cc1ccc(O)cc1)C(=O)O (stereo not given)
- IC50 [3]: 7.9 nM

Structure (SMILES): COc1ccc(C(C)C(CS)C(=O)NC(Cc2ccc(O)cc2)C(=O)O)cc1OC (stereo not given)
- IC50 [3]: 4 nM

Structure (SMILES): O=C(NC(Cc1ccc(O)cc1)C(=O)O)C(CS)Cc1ccccc1 (stereo not given)
- IC50 [3]: 25 nM

Structure (SMILES): CC(=O)SCC(C(=O)N[C@@H](Cc1ccc(O)cc1)C(=O)OCc1ccccc1)C(C)c1ccccc1 (stereo not given in full)
- inhibition [1]: 7%
- inhibition [2]: 20%

Structure (SMILES): COc1cc(C(C)C(CS)C(=O)NC(Cc2ccc(O)cc2)C(=O)O)ccc1O (stereo not given)
- IC50 [3]: 14 nM

Structure (SMILES): CC(C)C(NC(=O)C(CS)C(C)c1ccccc1)C(=O)O (stereo not given)
- IC50 [3]: 100 nM

Continued, in another order:

- IC50 [3]: 5.4 nM
Structure (SMILES): CCC(NC(=O)C(CS)C(C)c1ccccc1)C(=O)O (stereo not given)

- IC50 [3]: 7 nM
Structure (SMILES): CCCCC(NC(=O)C(CS)C(C)c1ccccc1)C(=O)O (stereo not given)

- IC50 [3]: 19 nM
Structure (SMILES): CC(C)CC(NC(=O)C(CS)C(C)c1ccccc1)C(=O)O (stereo not given)

- Control [4]: 44%
- Control [8]: 100%
- Control [9]: 93%
- Control [10]: 100%
- Control [11]: 12%
- Control [5]: 32%
- Control [12]: 100%
- Control [7]: 75%
Structure (SMILES): CC(c1ccccc1)C(CSC(=O)c1ccccc1)C(=O)N[C@@H](C)C(=O)O (stereo not given in full)
- Control [6]: 66%

- Ki [3]: 95 nM
Structure (SMILES): C[C@H](NC(=O)[C@H](CS)[C@@H](C)c1ccccc1)C(=O)O (stereo in doubt; 44d)

- IC50 [3]: 4 nM
Structure (SMILES): CCCC(NC(=O)C(CS)C(C)c1ccccc1)C(=O)O (stereo not given)

- Ki [3]: 15 nM
Structure (SMILES): C[C@@H](c1ccccc1)[C@@H](CS)C(=O)N[C@@H](Cc1ccccc1)C(=O)O (stereo in doubt; 48b)

- IC50 [3]: 4.3 nM
Structure (SMILES): CC(c1ccccc1)C(CS)C(=O)NC(Cc1ccc(O)cc1)C(=O)O (stereo not given)
